Measured values as given in ChEMBL document CHEMBL1147827, “A pyrimidine-pyrazolone nucleoside chimera with potent in vitro anti-orthopoxvirus activity” (Bioorg Med Chem Lett, 2006).
pEC50: −log10 of the molar value.

Columns and labels:
Vaccinia virus = test: Antiviral activity against Vaccinia virus Copenhagen in HFF cells assessed as reduction in plaque formation; assay type: functional, organism-based; details: Orthopoxvirus vaccinia
HFF = test: Cytotoxicity against human HFF cells by neutral red uptake; assay type: functional
Method in brief: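 Uninfected HFF cells in 96-well plates were exposed to various drug concentrations for 7 days, then stained with neutral red.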

Cowpox virus [1] = test: Antiviral activity against Cowpox virus Brighton in HFF cells assessed as reduction in cytopathogenicity; assay type: functional, organism-based
Cowpox virus [2] = test: Antiviral activity against Cowpox virus Brighton in HFF cells assessed as reduction in plaque formation; assay type: functional, organism-based

With `Nc1ccn(C[C@@H](CO)OCP(=O)(O)O)c(=O)n1` [CIDOFOVIR] as the compound, how does the pEC50 (Vaccinia virus) read?
The pEC50 was 4.70.

What about the CC50 (HFF) of the same compound?
Its CC50 is over 317 µM.

And the pEC50 (Cowpox virus [1])?
Its pEC50 is 5.15.

Which results are given for `CC(=O)OC[C@H]1O[C@@H](n2cc(/C=C3\C(=O)N(c4ccccc4)N=C3C)c(=O)[nH]c2=O)C[C@@H]1OC(C)=O`?
pEC50 (Vaccinia virus): 4.25; CC50 (HFF): > 252 µM; pEC50 (Cowpox virus [2]): 4.32; pEC50 (Cowpox virus [1]): 4.47
